Experimental data published in article PMC4097008 (Molecular immunology, 2014).
Where two headings read alike, the source gives them in different places.

Key:
[1] = molecular target: T1, Bla g 4 (Blattella germanica, UniProt P54962); test: isothermal titration calorimetry; assay type: binding
Outline: (§1)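 Bla g 4 binding enthalpy was recorded by ITC at 25°C in 20 mM phosphate buffer, pH 8.0, with 100 μM protein and test amine titrant at 1 mM initial concentration. Supporting 1H-15N HSQC titrations used 0.2 mM 15N-labelled Bla g 4 (M9, 15N ammonium chloride) in 20 mM acetate, pH 4.5, 10% D2O, at 308 K and 800 MHz. Protein:ligand molar ratios were 1:0, 1:0.5, 1:1 and 1:2.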

[2] = molecular target: T1, Bla g 4; test: isothermal titration calorimetry; assay type: binding; remark: listed apart in the source
Outline: as §1

T1 sequence (P54962 7-182): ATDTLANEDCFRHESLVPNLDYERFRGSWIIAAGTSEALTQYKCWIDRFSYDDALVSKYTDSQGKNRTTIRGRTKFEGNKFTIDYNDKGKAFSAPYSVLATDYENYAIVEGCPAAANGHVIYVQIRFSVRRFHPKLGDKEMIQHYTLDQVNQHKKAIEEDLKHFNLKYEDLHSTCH

NCCc1ccc(O)cc1 [tyramine]
Kd [1]: 45 nM

NC[C@H](O)c1ccc(O)cc1 [octopamine]
Kd [2]: 185 nM
